Rows were chosen to be rich in hits. Some 5.8% of all compounds tested hit in one or more screens of this group.
Pf Dd2 inh: P. falciparum Dd2 growth inhibition; 2.3% of 94,000 active; AID 1159554; SYBR Green, 72 h; hits give low values; activity change, % at 10 µM; in the data active = activity change below about -80%; inconclusive = no clear call, values can overlap the other calls
KDM4C inh: inhibitors of human demethylase GASC-1 KDM4C | AID 720574 | inhibition, % at 12.5 µM | GST-KDM4C 2-372, H3K9me3 peptide, LANCE TR-FRET | Q9H3R0 | 0.15% of 96,000 active;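 active = mean replicate inhibition above about 25%, with at least 55% of replicates also reaching it, limit read from the data, passing the limit was not always enough; inconclusive = only one of those two conditions met; inactive = neither condition met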
Target sequence (Q9H3R0 2-372 limits assumed): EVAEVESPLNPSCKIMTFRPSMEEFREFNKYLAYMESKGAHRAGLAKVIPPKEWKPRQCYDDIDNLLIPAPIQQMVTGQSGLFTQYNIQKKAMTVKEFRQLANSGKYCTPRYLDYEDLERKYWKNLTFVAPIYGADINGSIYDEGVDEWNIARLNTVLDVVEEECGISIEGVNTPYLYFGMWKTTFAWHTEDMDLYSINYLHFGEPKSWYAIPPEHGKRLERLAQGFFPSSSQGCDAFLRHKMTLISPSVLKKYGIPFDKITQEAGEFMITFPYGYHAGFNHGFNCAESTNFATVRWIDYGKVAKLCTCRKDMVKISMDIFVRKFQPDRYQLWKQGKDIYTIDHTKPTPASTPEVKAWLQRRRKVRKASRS
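Material: GST-tagged GASC-1 (JMJD2C) catalytic fragment, aa 2-372. Input: enzyme final amount 10 nM. Medium: HEPES buffer, pH 7.5, plus ascorbate. Reagent: H3K9me3 peptide substrate, Fe(II), 2-oxoglutarate. Doses: single dose. Times: reaction 30 min RT, detection step 1 h RT. Measured by: LANCE TR-FRET. Evaluation: Fall in 671/618 emission ratio as inhibition.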
IDH1 R132H inh: inhibitors of human IDH1 R132H. AID 624101. O75874. 0.18% of 70,000 active. IDH1 R132H reductase, diaphorase/resazurin fluorescence, 60 min. inhibition, % at 10 µM; in the data active = inhibition above about 34%; inconclusive = no clear call, values can overlap the other calls; inactive = below about 11%
Tcruzi prolif: blocks T. cruzi growth in NIH3T3 culture; AID 624255; inhibition, % at 8.34 µM; 5.9% of 77,000 active; T. cruzi beta-gal in NIH3T3, GalScreen luminescence, 90 h;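 active = mean inhibition above about 93%, with at least 55% of replicates each passing it, limit read from the data, passing the limit was not always enough; inconclusive = only one of those two conditions holds; inactive = neither condition holds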
Numbers stand for hits; 0 = inactive; ? = inconclusive; - = not tested or not shown.

SMILES | Pf Dd2 inh | KDM4C inh | IDH1 R132H inh | Tcruzi prolif
COc1cc(S(=O)(=O)n2nc(C)cc2C)c(OC)cc1Cl | - | - | 0 | -
Cc1noc(C)c1S(=O)(=O)Nc1ccc2c(c1)CC(=O)N([C@H](C)CO)C[C@H](C)[C@@H](CN(C)C(=O)Nc1cccc3ccccc13)O2 | 0 | 0 | 0 | -
C[C@@H]1CN([C@H](C)CO)C(=O)Cc2cc(NS(C)(=O)=O)ccc2O[C@@H]1CN(C)S(=O)(=O)c1ccc(F)cc1 | 0 | 0 | - | 0
C[C@@H]1CN([C@H](C)CO)S(=O)(=O)c2ccc(C#Cc3ccccn3)cc2O[C@@H]1CN(C)C | 0 | 0 | 0 | -
CCOC(=O)CSc1nnc(-c2ccc(Cl)cc2)n1-c1ccccc1 | - | - | 0 | -
C[C@H](CO)N1C[C@H](C)[C@@H](CN(C)C(=O)Nc2cccc(Cl)c2Cl)OCc2ccccc2-c2c(n(C)c3ccccc23)C1=O | 0 | 0 | - | -
C[C@@H]1CCCCO[C@@H](CN(C)C(=O)Nc2ccc(C(F)(F)F)cc2)[C@@H](C)CN([C@H](C)CO)C(=O)c2cc(NC(=O)Nc3ccc4c(c3)OCO4)ccc2O1 | 0 | 0 | 0 | -
COc1ccc(S(=O)(=O)Nc2ccc3c(c2)C(=O)N([C@@H](C)CO)C[C@H](C)[C@@H](CN(C)C(=O)NC2CCCCC2)OCCCC[C@@H](C)O3)cc1 | -87 | 0 | - | 0
C[C@@H]1CN([C@@H](C)CO)C(=O)c2cc(NC(=O)Cc3ccccc3)ccc2O[C@@H](C)CCCCO[C@H]1CN(C)C(=O)Nc1ccccc1 | 0 | 0 | 0 | -
C[C@@H]1CCCCO[C@@H](CN(C)CC2CC2)[C@H](C)CN([C@@H](C)CO)C(=O)c2cc(NC(=O)Nc3ccc4c(c3)OCO4)ccc2O1 | 0 | 0 | 0 | 0
CN1c2ccc(C3=CCCCC3)cc2[C@H]2[C@H](CCN2C(=O)C2CC2)[C@@H]1CO | -88.5 | - | - | -
CCC(=O)Nc1ccc2c(c1)OC[C@@H](C)N(C(=O)Nc1ccccc1F)C[C@@H](C)[C@H](OC)CN(C)C2=O | 0 | 0 | 0 | 0
CO[C@H]1CN(C)C(=O)c2ccc(NC(=O)CC(F)(F)F)cc2OC[C@@H](C)N(CC2CC2)C[C@H]1C | -86 | 0 | - | -
C[C@H]1CCCCO[C@@H](CN(C)S(=O)(=O)c2cccs2)[C@@H](C)CN([C@@H](C)CO)C(=O)c2cc(NS(=O)(=O)c3ccc(F)cc3)ccc2O1 | - | 0 | - | 0
COC(=O)CCCCCCC(=O)N/N=C/c1cc(O)ccc1O | - | - | 53 | -
C[C@@H]1CN([C@@H](C)CO)C(=O)c2cccc(NS(=O)(=O)c3ccccc3)c2O[C@H]1CN(C)Cc1ccc(-c2ccccc2)cc1 | -84 | 0 | - | 0
Cc1ccc(S(=O)(=O)N(C)C[C@H]2OCCCC[C@H](C)Oc3ccc(NS(=O)(=O)c4cccs4)cc3C(=O)N([C@@H](C)CO)C[C@H]2C)cc1 | -85 | 0 | - | 0
C[C@@H]1CN([C@@H](C)CO)C(=O)c2cccc(NC(=O)Nc3ccc(F)cc3)c2O[C@H]1CN(C)Cc1ccc(C(=O)Nc2ccccc2N)cc1 | -82.4 | 0 | - | -
O=C(NCC[C@H]1CC[C@H](NC(=O)c2ccncc2)[C@H](CO)O1)Nc1ccc(Cl)cc1 | 0 | 0 | 0 | 0
CCC(=O)N1CC2(C1)CN(Cc1ccccc1Cl)[C@H](CO)c1[nH]c3cc(OC)ccc3c12 | -85.0 | 0 | - | -
COc1ccc2c3c([nH]c2c1)[C@H](CO)N(C(=O)Nc1ccc(F)cc1)CC31CN(Cc2ccc(F)cc2)C1 | -82 | 0 | - | -
C[C@@H]1CN([C@@H](C)CO)S(=O)(=O)c2ccc(-c3ccncc3)cc2O[C@H]1CN(C)Cc1ccc(Oc2ccccc2)cc1 | -86 | 0 | 0 | 0
O=C(c1ccc(F)cc1)N1CC(=O)N2[C@H](CO)[C@H](c3ccc(-c4cccnc4)cc3)[C@H]2C1 | -87.1 | 0 | - | -
C[C@@H]1CN([C@@H](C)CO)S(=O)(=O)c2ccc(C#Cc3ccccn3)cc2O[C@@H]1CN(C)C | 0 | 0 | 0 | -
COc1ccc2c3c([nH]c2c1)[C@@H](CO)N(C(=O)Nc1ccc(F)cc1)CC31CCN(Cc2cc(-c3ccccc3)on2)CC1 | -82.7 | 0 | - | -
SMILES | Pf Dd2 inh | KDM4C inh | IDH1 R132H inh | Tcruzi prolif
Cc1ccc(-c2ccc(C3[C@@H]4CN(C(=O)Nc5ccc(C(F)(F)F)cc5)C[C@H]3N4)cc2)cc1 (stereo partly drawn) | -85.0 | 0 | - | -
COc1cccc(C#Cc2ccc([C@H]3[C@H]4CN(C(=O)Cc5ccccc5)CC(=O)N4[C@H]3CO)cc2)c1 | 0 | 0 | - | -
C[C@@H]1CCCCO[C@H](CN(C)Cc2ccc(C(=O)Nc3ccccc3N)cc2)[C@@H](C)CN([C@@H](C)CO)C(=O)c2cc(NS(=O)(=O)c3ccc(Cl)cc3)ccc2O1 | -84.9 | 0 | - | 0
C[C@@H]1CN([C@H](C)CO)C(=O)Cc2cc(NS(=O)(=O)c3cccs3)ccc2O[C@@H]1CN(C)Cc1ccc(C(=O)Nc2ccccc2N)cc1 | -86 | 0 | - | -
C[C@@H]1CN([C@@H](C)CO)C(=O)Cc2cc(NC(=O)CCN3CCOCC3)ccc2O[C@H]1CN(C)C(=O)Nc1ccccc1 | 0 | 0 | 0 | 0
C[C@H]1CN([C@@H](C)CO)S(=O)(=O)c2ccc(-c3ccccc3)cc2O[C@@H]1CN(C)Cc1cccnc1 | 0 | 0 | - | 116.2
C[C@H]1CCCCO[C@H](CN(C)C(=O)Nc2ccc(C(F)(F)F)cc2)[C@@H](C)CN([C@@H](C)CO)C(=O)c2cc(NC(=O)c3ccccc3)ccc2O1 | -87 | 0 | - | 0
COc1ccc(C#Cc2ccc([C@@H]3[C@H](CO)N4CCCCN(Cc5ccncc5)C[C@@H]34)cc2)cc1 | 0 | 0 | - | 0
Cc1ccc(S(=O)(=O)N(C)C[C@H]2OCCCC[C@H](C)Oc3ccc(NC(=O)Nc4ccc5c(c4)OCO5)cc3C(=O)N([C@H](C)CO)C[C@@H]2C)cc1 | 0 | 0 | - | -
C[C@@H]1CN([C@H](C)CO)C(=O)c2cc(NC(=O)C3CCCCC3)ccc2O[C@@H]1CN(C)Cc1ccc(C(=O)Nc2ccccc2N)cc1 | -83 | 0 | - | 0
CCC(=O)N1CC2(C1)CN(Cc1ccc(Cl)cc1)[C@@H](CO)c1[nH]c3cc(OC)ccc3c12 | -90 | 0 | - | -
C[C@@H]1CCCCO[C@H](CN(C)C(=O)Nc2ccc(C(F)(F)F)cc2)[C@@H](C)CN([C@H](C)CO)C(=O)c2cc(NC(=O)Nc3ccc4c(c3)OCO4)ccc2O1 | 0 | - | - | 107.3
Cc1ccc(S(=O)(=O)N(C)C[C@@H]2OCCCC[C@H](C)Oc3ccc(NC(=O)Nc4ccc(F)cc4)cc3C(=O)N([C@H](C)CO)C[C@H]2C)cc1 | -81.7 | - | 0 | -
COc1ccc(NC(=O)N(C)C[C@@H]2Oc3ncc(C#CC(C)C)cc3C(=O)N([C@@H](C)CO)C[C@H]2C)cc1 | 0 | 0 | 0 | -
O=C1CN(S(=O)(=O)c2ccccc2)C[C@@H]2[C@H](c3ccc(C#CCc4ccccc4)cc3)[C@@H](CO)N12 | -84 | 0 | - | -
COc1ccc2c3c(n(C)c2c1)[C@@H](CO)N(C(=O)Nc1ccc(F)cc1)CC31CN(Cc2ccccc2F)C1 | -88.3 | 0 | - | -
CCCN1[C@@H]2Cn3c(ccc(-c4ccc(F)cc4)c3=O)[C@H]1[C@@H](C(=O)NCC1CC1)[C@@H]2CO | 0 | 0 | - | 0
